Data: ChEMBL document CHEMBL1122708, “Preparation and antibacterial activities of new 1,2,3-diazaborine derivatives and analogues” (1984)
Converted amounts (≈) assume the structure as drawn.

Legend:
Klebsiella aerogenes = test: Minimum inhibitory concentration of compound against Enterobacter aerogenes delta 220; assay type: functional
Klebsiella pneumoniae = test: Minimum inhibitory concentration of compound against Klebsiella pneumoniae delta 217; assay type: functional
Escherichia coli [1] = test: Antibacterial activity againist Escherichia coli 120 infected NMRI mice after peroral administration; assay type: functional; details: po
How it was run: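 ED50 in NMRI mice infected intraperitoneally with E. coli 120; compound given orally immediately and 5 h after infection.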

Neisseria gonorrhoeae [2] = test: Minimum inhibitory concentration of compound against Neisseria gonorrhoeae AS 7720; assay type: functional
How it was run: (§1)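 Agar dilution on Kellogg agar, 10⁶ colony forming units, incubated 20 h at 36 °C in 5% CO₂; MIC is the lowest concentration giving no visible growth.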

Proteus mirabilis = test: Minimum inhibitory concentration against Proteus mirabilis delta 89; assay type: functional
Salmonella typhimurium = test: Minimum inhibitory concentration of compound against Salmonella Typhimurium delta 119; assay type: functional, Salmonella enterica subsp. enterica serovar Typhimurium; details: Salmonella enterica
Neisseria gonorrhoeae [3] = test: Minimum inhibitory concentration of compound against Neisseria gonorrhoeae W2; assay type: functional; how it was run: as §1
Escherichia coli [4] = test: Minimum inhibitory concentration of compound against Escherichia coli delta 120; assay type: functional

Row | SMILES | MIC (Klebsiella aerogenes) | MIC (Klebsiella pneumoniae) | MIC (Neisseria gonorrhoeae [2]) | MIC (Proteus mirabilis) | MIC (Salmonella typhimurium) | MIC (Neisseria gonorrhoeae [3]) | MIC (Escherichia coli [4]) | ED50 (Escherichia coli [1])
1 | Cc1ccc(S(=O)(=O)N2N=Cc3cc4c(cc3B2O)-c2ccccc2C4)cc1 | > 50 µg/mL | > 50 µg/mL | 2 µg/mL (≈ 5.15 µM) | 50 µg/mL (≈ 129 µM) | > 50 µg/mL | 8 µg/mL (≈ 20.6 µM) | > 50 µg/mL | > 600 mg/kg
2 | Cc1ccc(S(=O)(=O)N2N=Cc3cc(F)ccc3B2O)cc1 | > 50 µg/mL | 6.25 µg/mL (≈ 19.6 µM) | 2 µg/mL (≈ 6.29 µM) | 6.25 µg/mL (≈ 19.6 µM) | 6.25 µg/mL (≈ 19.6 µM) | 8 µg/mL (≈ 25.1 µM) | 25 µg/mL (≈ 78.6 µM) | ~25 mg/kg
3 | Cc1ccc(S(=O)(=O)N2N=Cc3c(ccc4ccccc34)B2O)cc1 | > 50 µg/mL | 25 µg/mL (≈ 71.4 µM) | 2 µg/mL (≈ 5.71 µM) | 3.12 µg/mL (≈ 8.91 µM) | > 50 µg/mL | 8 µg/mL (≈ 22.8 µM) | > 50 µg/mL | > 100 mg/kg
4 | Cc1ccc(S(=O)(=O)N2N=Cc3sc(C)cc3B2O)c(Cl)c1 | 50 µg/mL (≈ 141 µM) | 1.56 µg/mL (≈ 4.4 µM) | 0.5 µg/mL (≈ 1.41 µM) | 1.56 µg/mL (≈ 4.4 µM) | 12.5 µg/mL (≈ 35.2 µM) | 1 µg/mL (≈ 2.82 µM) | 50 µg/mL (≈ 141 µM) | 32 mg/kg
5 | Cc1ccc(S(=O)(=O)N2N=Cc3c(F)cccc3B2O)cc1 | > 50 µg/mL | 25 µg/mL (≈ 78.6 µM) | 2 µg/mL (≈ 6.29 µM) | 3.12 µg/mL (≈ 9.81 µM) | 25 µg/mL (≈ 78.6 µM) | 8 µg/mL (≈ 25.1 µM) | > 50 µg/mL | 5 mg/kg
6 | Cc1cc(C)c(S(=O)(=O)N2N=Cc3sc(Br)cc3B2O)c(C)c1 | > 50 µg/mL | 25 µg/mL (≈ 60.5 µM) | 1 µg/mL (≈ 2.42 µM) | 2.5 µg/mL (≈ 6.05 µM) | > 50 µg/mL | 2 µg/mL (≈ 4.84 µM) | > 50 µg/mL | > 600 mg/kg
7 | Cc1ccc(S(=O)(=O)N2N=Cc3sc(Cl)cc3B2O)cc1 | 50 µg/mL (≈ 147 µM) | 2.5 µg/mL (≈ 7.34 µM) | 1 µg/mL (≈ 2.94 µM) | 1.56 µg/mL (≈ 4.58 µM) | 5 µg/mL (≈ 14.7 µM) | 1 µg/mL (≈ 2.94 µM) | 25 µg/mL (≈ 73.4 µM) | 28 mg/kg
8 | Cc1ccc(S(=O)(=O)N2N=Cc3sc(Br)cc3B2O)c(Cl)c1 | 50 µg/mL (≈ 119 µM) | 6.25 µg/mL (≈ 14.9 µM) | 0.25 µg/mL (≈ 0.596 µM) | 3.12 µg/mL (≈ 7.44 µM) | 12.5 µg/mL (≈ 29.8 µM) | 1 µg/mL (≈ 2.38 µM) | 50 µg/mL (≈ 119 µM) | 39 mg/kg
9 | CC(=O)Nc1ccc(S(=O)(=O)N2N=Cc3cc(Br)ccc3B2O)c(Cl)c1 | 50 µg/mL (≈ 110 µM) | 3.12 µg/mL (≈ 6.83 µM) | 1 µg/mL (≈ 2.19 µM) | 1.56 µg/mL (≈ 3.42 µM) | 12.5 µg/mL (≈ 27.4 µM) | 2 µg/mL (≈ 4.38 µM) | 50 µg/mL (≈ 110 µM) | 83 mg/kg
10 | Cc1ccc(S(=O)(=O)N2N=Cc3ccccc3B2O)cc1 | > 50 µg/mL | 3.12 µg/mL (≈ 10.4 µM) | 2 µg/mL (≈ 6.66 µM) | 12.5 µg/mL (≈ 41.6 µM) | 6.25 µg/mL (≈ 20.8 µM) | 8 µg/mL (≈ 26.7 µM) | 25 µg/mL (≈ 83.3 µM) | ~25 mg/kg
11 | Cc1ccccc1S(=O)(=O)N1N=Cc2sc(Br)cc2B1O | 50 µg/mL (≈ 130 µM) | 3.12 µg/mL (≈ 8.1 µM) | 0.5 µg/mL (≈ 1.3 µM) | 1.56 µg/mL (≈ 4.05 µM) | 6.25 µg/mL (≈ 16.2 µM) | 0.5 µg/mL (≈ 1.3 µM) | 25 µg/mL (≈ 64.9 µM) | 57 mg/kg

Further lines, with some results ahead:

Row | MIC (Klebsiella aerogenes) | MIC (Klebsiella pneumoniae) | MIC (Neisseria gonorrhoeae [2]) | MIC (Proteus mirabilis) | MIC (Salmonella typhimurium) | MIC (Neisseria gonorrhoeae [3]) | MIC (Escherichia coli [4]) | SMILES | ED50 (Escherichia coli [1])
12 | 25 µg/mL (≈ 70.5 µM) | 1.25 µg/mL (≈ 3.52 µM) | 0.5 µg/mL (≈ 1.41 µM) | 1.56 µg/mL (≈ 4.4 µM) | 2.5 µg/mL (≈ 7.05 µM) | 1 µg/mL (≈ 2.82 µM) | 10 µg/mL (≈ 28.2 µM) | CCc1cc2c(s1)B(O)N(S(=O)(=O)c1ccccc1Cl)N=C2 | 24 mg/kg
13 | 50 µg/mL (≈ 141 µM) | 3.12 µg/mL (≈ 8.8 µM) | 1 µg/mL (≈ 2.82 µM) | 1.56 µg/mL (≈ 4.4 µM) | 6.25 µg/mL (≈ 17.6 µM) | 1 µg/mL (≈ 2.82 µM) | 50 µg/mL (≈ 141 µM) | Cc1ccc(S(=O)(=O)N2N=Cc3cc(C)sc3B2O)c(Cl)c1 | 25 mg/kg
14 | 25 µg/mL (≈ 67.7 µM) | 3.12 µg/mL (≈ 8.46 µM) | 2 µg/mL (≈ 5.42 µM) | 3.12 µg/mL (≈ 8.46 µM) | 3.12 µg/mL (≈ 8.46 µM) | 8 µg/mL (≈ 21.7 µM) | 12.5 µg/mL (≈ 33.9 µM) | Cc1ccc(S(=O)(=O)N2N=Cc3oc(Br)cc3B2O)cc1 | ~30 mg/kg
15 | 5 µg/mL (≈ 17.5 µM) | 0.31 µg/mL (≈ 1.08 µM) | 0.5 µg/mL (≈ 1.75 µM) | 1.25 µg/mL (≈ 4.37 µM) | 0.31 µg/mL (≈ 1.08 µM) | 0.5 µg/mL (≈ 1.75 µM) | 2.5 µg/mL (≈ 8.74 µM) | CCCS(=O)(=O)N1N=Cc2cc(CC)sc2B1O | 4 mg/kg
16 | 10 µg/mL (≈ 37.6 µM) | 1.25 µg/mL (≈ 4.7 µM) | 2 µg/mL (≈ 7.52 µM) | 1.56 µg/mL (≈ 5.86 µM) | 2.5 µg/mL (≈ 9.39 µM) | 2 µg/mL (≈ 7.52 µM) | 6.25 µg/mL (≈ 23.5 µM) | CCCS(=O)(=O)N1N=Cc2cc(C)ccc2B1O | 73 mg/kg
17 | 25 µg/mL (≈ 74.8 µM) | 1.25 µg/mL (≈ 3.74 µM) | 0.25 µg/mL (≈ 0.748 µM) | 1.25 µg/mL (≈ 3.74 µM) | 1.56 µg/mL (≈ 4.67 µM) | 0.5 µg/mL (≈ 1.5 µM) | 6.25 µg/mL (≈ 18.7 µM) | CCc1cc2c(s1)B(O)N(S(=O)(=O)c1ccc(C)cc1)N=C2 | 9 mg/kg
18 | 12.5 µg/mL (≈ 33.7 µM) | 0.78 µg/mL (≈ 2.1 µM) | 1 µg/mL (≈ 2.7 µM) | 1.56 µg/mL (≈ 4.2 µM) | 0.78 µg/mL (≈ 2.1 µM) | 2 µg/mL (≈ 5.39 µM) | 3.12 µg/mL (≈ 8.41 µM) | O=S(=O)(c1ccccc1)N1N=Cc2sc(Br)cc2B1O | ~20 mg/kg
19 | 12.5 µg/mL (≈ 35.2 µM) | 0.31 µg/mL (≈ 0.874 µM) | 0.5 µg/mL (≈ 1.41 µM) | 0.39 µg/mL (≈ 1.1 µM) | 0.78 µg/mL (≈ 2.2 µM) | 1 µg/mL (≈ 2.82 µM) | 3.12 µg/mL (≈ 8.8 µM) | CCc1cc2c(s1)C=NN(S(=O)(=O)c1ccccc1Cl)B2O | 49 mg/kg
